# APP 5'UTR act = activators of APP 5'UTR luciferase reporter, primary screen, SH-SY5Y cells; SH-SY5Y APP 5'UTR luciferase reporter, luminescence; zero percent = DMSO vehicle wells; activation, % at 2 µM; actives 1% (n = 190,000); AID 1276, 2008;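 active = activation above a set limit, based on mean plus 3 SD of controls, cut at about 140% in these data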
# STAT1 act = STAT1 signaling activators, primary screen, cell-based, HTS, luciferase reporter; NIH 3T3 STAT1-luciferase reporter, IFN-gamma, luminescence; 100% = IFN-gamma alone, no compound; actives 2.6% (n = 200,000); activation (% of control), % at 5.5 µM;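 active = activation above the screen-wide mean activation plus 3 SD, cut at about 130% in these data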;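 also: raw ratio to IFN-gamma control signal so 100% means no change and 0% no light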
# NF-kB expr up = activators of NF-kB expression in neurons, primary screen, cell-based, HTS; human neuronal cells, NF-kB reporter expression; hits give high values; fold change at 12.5 µM; actives 1.6% (n = 190,000); in the data active = fold change above about 3.3
# APP transl inh = inhibitors of APP translation via 5'UTR reporter, primary screen, APP 5'UTR luciferase, SH-SY5Y cells | AID 1285, 2008 | inhibition, % at 2 µM | SH-SY5Y APP 5'UTR-luciferase reporter, luminescence | actives 0.82% (n = 190,000);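 active = inhibition above a set limit, derived from the sample mean plus 3 SD, cut at about 45% in these data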
# FLuc stim CS = FLuc activators, initial screening, artefact control for FLuc-dependent activation tests, biochemical, ATPlite luminescence | Luciferin 4-monooxygenase (Photinus pyralis), P08659 | ATPlite luciferase biochemical, 10 min; 0 = ATP-free wells, 1 = DMSO control | activation factor at 10 µM | 200,000 tested, under 10 active | AID 1027, 2008;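 active = luciferase activation factor, scaled between plate controls, of at least 2 with compound at 10 µM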
# Target sequence (P08659 whole entry, looked up): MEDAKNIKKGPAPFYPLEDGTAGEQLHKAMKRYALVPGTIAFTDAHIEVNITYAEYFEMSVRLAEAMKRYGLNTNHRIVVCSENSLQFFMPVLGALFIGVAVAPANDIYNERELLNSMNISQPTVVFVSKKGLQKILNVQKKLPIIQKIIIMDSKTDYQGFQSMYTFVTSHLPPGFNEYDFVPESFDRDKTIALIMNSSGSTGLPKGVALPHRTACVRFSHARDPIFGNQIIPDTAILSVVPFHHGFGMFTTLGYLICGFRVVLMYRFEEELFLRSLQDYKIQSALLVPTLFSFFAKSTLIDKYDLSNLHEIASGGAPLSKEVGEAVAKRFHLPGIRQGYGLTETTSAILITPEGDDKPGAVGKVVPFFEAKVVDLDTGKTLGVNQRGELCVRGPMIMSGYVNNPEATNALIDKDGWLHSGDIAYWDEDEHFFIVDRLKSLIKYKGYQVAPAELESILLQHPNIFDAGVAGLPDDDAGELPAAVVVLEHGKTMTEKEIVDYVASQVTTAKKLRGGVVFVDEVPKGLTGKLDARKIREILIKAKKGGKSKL
#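 System: Luciferase/luciferin detection reagent, cell-free biochemical luciferase assay | Medium: PBS buffer for ATP | Dosing: Test compounds dosed from 2 mM stocks in 100% DMSO | Timing: 10 min at ambient temperature | Signal: Luminescence measurement of luciferase light output | Evaluation: Luciferase activation, seen as luminescence increase over controls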
# FLuc inh counter = firefly luciferase enzyme inhibitors, primary screen, artefact control for luciferase-based inhibitor screens, biochemical, luminescence, ATPLite; inhibition, % at 10 µM; 10 min; Luciferin 4-monooxygenase (Photinus pyralis), P08659; actives 1.5% (n = 200,000);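 active = inhibition above about 50% when tested at 10 µM, limit read from the data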
# * marks the source's active call; other numbers are inactive results; x = no result given. A selection: hits, their analogues and other compounds. The true share with any hit is near 4.8%.
SMILES,APP 5'UTR act,STAT1 act,NF-kB expr up,APP transl inh,FLuc stim CS,FLuc inh counter
O=C(Nc1cccnc1)c1cc(-c2ccccc2)on1,17,106,1.2,-17,0.3,65*
CCN(CC)S(=O)(=O)c1ccc2nc(NC(=O)c3ccco3)sc2c1,16,116,1.3,-16,0.9,9
COC(=O)c1c(NC(C)=O)sc(C(=O)Nc2ccccc2F)c1C,2,117,1.2,-2,1,-3
CCOC(=O)C1=C(Cc2ccc(OC)cc2)C(=O)c2ccccc2C1=O,-72,100,2.1,72*,1,1
Cc1nn(-c2cc(Cl)ccc2Cl)c(C)c1C(=O)O,-10,95,0.97,10,1,5
COc1ccc(NC(=O)CSc2ccc3nnc(-c4cccnc4)n3n2)c(OC)c1,-2,101,0.67,2,1,3
CCCCCc1ccc(-c2ccc(/C=C/C(=O)O)cc2)nc1,-21,111,4.6*,21,0.2,78*
O=C(O)c1ccc2c3c(cccc13)C(=O)N(c1ccccc1)C2=O,0,99,0.94,0,1,-3
Cc1nn(-c2ccccc2)c(Cl)c1C(=O)NCC(C)C,-77,104,1.1,77*,1,-5
Cc1ccc([N+](=O)[O-])cc1N(CC(=O)Nc1ccc(S(=O)(=O)Nc2cccc(C(F)(F)F)c2)cc1)S(C)(=O)=O,-10,107,0.85,10,1,-4
Nc1nc(COc2ccc(Cl)cc2)cs1,53,137*,1.1,-53,0.8,16
Clc1ccc(C2=NNC(=NCc3ccc4c(c3)OCO4)SC2)cc1,1,94,1.2,0,1,-5
CCn1c(SCc2ccccc2Cl)nc2ccccc21,5,118,1.8,-5,0.8,21
CC(=O)OCCCNc1cc(Sc2nc3ccccc3s2)c2nonc2c1[N+](=O)[O-],2,132*,1.1,-2,1,-4
CC1(C)Cc2c(sc3[nH]c(=S)[nH]c(=O)c23)CO1,-16,105,1.4,16,1,2
O=C(N/N=C/c1ccc[nH]1)c1ccc(O)cc1,36,89,1.3,-36,0.8,18
CCN1CCN(c2ccc(NC(=O)c3ccccc3F)cc2Cl)CC1,75,132*,2.4,-75,0.9,6
COc1nc(OC/C(N)=N/O)nc(N2CCOCC2)n1,4,98,1.5,-4,1,-2
COc1ccc(-c2cc3nc(C)cc(N)n3n2)cc1,147*,78,4.1*,-147,0,95*
COc1ccc(NC(=O)c2ccccc2)c([N+](=O)[O-])c1,49,132*,1.2,-49,0.9,11
O=C1C(=O)c2ccccc2C(O)=C1c1ccccc1F,-17,x,x,17,x,x
Cc1cc(C)cc(C(=O)NCCCc2ccccc2)c1,2,100,0.92,-2,1,2
Cc1ccc(N/C(C(Cl)=C(Cl)Cl)=C(/Cl)[N+](=O)[O-])c(C)c1,7,105,1.1,-7,1,-3
O=C1CCC/C1=C\c1ccccc1,6,104,0.97,-6,1,-3
O=C(COCC(=O)N1CCOCC1)N1CCOCC1,5,103,x,-5,0.9,7
SMILES,APP 5'UTR act,STAT1 act,NF-kB expr up,APP transl inh,FLuc stim CS,FLuc inh counter
CCOc1ccc(N(CC(=O)Nc2ccccc2C)S(=O)(=O)c2c(C)noc2C)cc1,-66,98,2.8,66*,1,-3
CC1(C)CNc2cc(N)ccc2S1,47,106,1,-47,1,0
CCOc1ccccc1NC(=O)c1cccc(S(=O)(=O)N(Cc2ccccc2)c2ccccc2OC)c1,2,96,0.83,-2,1.1,-9
Cc1noc(C)c1COc1ccc(CC(=O)NC2CCCCCC2)cc1,9,93,1.1,-9,1.1,-6
O=C(Nc1ccc(Cl)c(C(F)(F)F)c1)C1CCCN(S(=O)(=O)c2cnc[nH]2)C1 (stereo not given),x,96,0.97,x,1.1,-8
COc1cccc(-c2nc3ccccc3c(=O)o2)c1,-4,96,1.7,4,0.5,52*
Cc1cc(-c2nn(-c3ccccc3)cc2/C=C2\SC(N)=NC2=O)ccc1OC(C)C,-4,109,0.88,4,1,2
COc1ccc2c(c1)CCC1C2=NN(/C(C)=C\C(C)=O)C1c1ccc(F)cc1 (stereo not given),43,130*,1.8,-43,0.8,22
Cc1ccc2oc(-c3ccco3)cc(=O)c2c1,61,138*,2.5,-61,0.7,34
CCOC(=O)c1c(N)sc(C(=O)Nc2ccccc2F)c1C,238*,101,7.4*,-238,0.2,75*
COCCn1c(C)cc(C2=NNC(=NC3CC3)SC2)c1C,-88,10,0.17,88*,0,96*
CCOc1ccc(C(=O)Nc2ccc(NC(=O)c3ccco3)c(Cl)c2)cc1Cl,-23,94,1.4,23,1.1,-7
O=c1n(-c2ccccc2)c(=O)n(Cc2ccccn2)n1Cc1ccccn1,13,106,0.99,-13,1.1,-6
O=C1OCCC1Sc1nc(-c2ccccc2)cs1 (stereo not given),28,94,1.1,-28,0.9,14
COc1ccc(C(=O)c2ccc(OC)c(N)c2)cc1N,-91,121,2.8,91*,0.9,10
c1ccc(-c2nnc(SCCC3OCCCO3)o2)cc1,65,116,3.4*,-65,0.7,35
Cc1cc(NC(=O)NC(=O)c2cccc(OC(F)(F)C(F)F)c2)n[nH]1,55,132*,1.7,-55,1,1
Cc1c(Cl)cccc1NC(=O)Cn1cc(C(F)(F)F)cc(Cl)c1=O,3,103,1.2,-3,1,2
Cc1cccc(NC(=S)NCCC(C)C)c1,6,102,1,-6,1,4
Cc1cccc(/C=N/Nc2ccc3ccccc3n2)c1,56,15,0.5,-56,0.1,91*
COC(=O)c1ccccc1NC(=O)CSc1nc(-c2ccco2)cc(C(F)(F)F)n1,-73,106,2,73*,1.1,-6
COc1ccc(/C=C/S(=O)(=O)NCc2ccccc2)cc1OC,7,99,0.87,-7,1,-1
